Legend:
Format in all cases: functional
Clostridium perfringens [1] = experiment: Antibacterial activity against Clostridium perfringens FNSST 4999 after 18 to 24 hrs by two-fold broth microdilution assay
Method in brief: (§1)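 CLSI two-fold broth microdilution. Compounds dissolved in DMSO, 10 mg/mL stock, serially diluted to 400–0.09 µg/mL in Mueller Hinton broth. Wells inoculated with 10^6 CFU/mL bacteria and incubated 18–24 h at 37 °C. 0.2 mg/mL INT added for 30 min. MIC taken as the lowest concentration with no visible growth or pink colour. Triplicate.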

Escherichia coli [2] = experiment: Antibacterial activity against […] expressing Escherichia coli isolate 4024 after 18 to 24 hrs by two-fold broth microdilution assay; method in brief: as §1
Staphylococcus aureus [3] = experiment: Antibacterial activity against Staphylococcus aureus ATCC 25923 assessed as diameter of zone of inhibition at 250 ug/disc after 24 hrs by disc diffusion method; conditions: ATCC 25923, 24 h, read-out: DIZ
Method in brief: (§2)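 Bacteria were grown overnight at 37 °C in TSB to about 10^6 cfu/mL, and 100 µL was spread on Mueller Hinton agar. Sterile 6 mm discs were each loaded with 25 µL of a 10 mg/mL stock in 96% ethanol, giving 250 µg/disc. Ethanol served as the negative control. Plates were incubated 24 h at 37 °C. Inhibition zone diameter was measured including the disc, in triplicate, as mean ± SE.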

Enterococcus faecalis [4] = experiment: Antibacterial activity against Enterococcus faecalis ATCC 29212 assessed as diameter of zone of inhibition at 250 ug/disc after 24 hrs by disc diffusion method; conditions: ATCC 29212, 24 h, read-out: DIZ; method in brief: as §2
Klebsiella pneumoniae [5] = experiment: Antibacterial activity against TEM-1/SHV-12 expressing Klebsiella pneumoniae isolate 303 after 18 to 24 hrs by two-fold broth microdilution assay
Method in brief: (§3)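 CLSI two-fold broth microdilution was used. Compounds were dissolved in DMSO, brought to 10 mg/mL in medium, then serially diluted in Mueller Hinton broth over 400–0.09 µg/mL. Overnight MHB cultures were diluted to 10^6 CFU/mL, and 10 µL was added per well. Plates were incubated 18–24 h at 37 °C, then 0.2 mg/mL INT was added for 30 min at 37 °C. MIC was the lowest concentration with no visible growth or pink colour, triplicate.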

Aeromonas hydrophila [6] = experiment: Antibacterial activity against TEM-1/SHV-12 expressing Aeromonas hydrophila isolate 268 after 18 to 24 hrs by two-fold broth microdilution assay; method in brief: as §3
Clostridium perfringens [7] = experiment: Antibacterial activity against Clostridium perfringens FNSST 4999 assessed as diameter of zone of inhibition at 250 ug/disc after 24 hrs by disc diffusion method; conditions: FNSST 4999, 24 h, read-out: DIZ
Method in brief: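 Disc diffusion per CLSI: 100 µL of 10^6 cfu/mL bacterial suspension spread on Mueller Hinton agar. 6 mm discs loaded with 25 µL of 10 mg/mL compound stock in 96% ethanol (250 µg/disc); ethanol as negative control. Incubated 24 h at 37 °C. Inhibition zone diameter measured in mm including the disc, triplicate, reported as mean ± SE.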

Kluyvera intermedia = experiment: Antibacterial activity against TEM-1/SHV-12/[…] expressing Enterobacter intermedius isolate 243 after 18 to 24 hrs by two-fold broth microdilution assay; method in brief: as §3
Klebsiella pneumoniae [8] = experiment: Ratio of gentamicin MIC to compound MIC for Klebsiella pneumoniae FNSST 011
Enterobacter cloacae [9] = experiment: Antibacterial activity against TEM-1/SHV-12 expressing Enterobacter cloacae isolate 306 after 18 to 24 hrs by two-fold broth microdilution assay
Aeromonas hydrophila [10] = experiment: Antibacterial activity against Aeromonas hydrophila FNSST 014 after 18 to 24 hrs by two-fold broth microdilution assay; method in brief: as §3
Pseudomonas aeruginosa [11] = experiment: Ratio of meropenem MIC to compound MIC for Pseudomonas aeruginosa isolate 197
Aeromonas caviae [12] = experiment: Antibacterial activity against TEM-1/CTX-M-15 expressing Aeromonas caviae isolate 260 after 18 to 24 hrs by two-fold broth microdilution assay; method in brief: as §3
Klebsiella pneumoniae [13] = experiment: Antibacterial activity against Klebsiella pneumoniae FNSST 011 after 18 to 24 hrs by two-fold broth microdilution assay; method in brief: as §3
Escherichia coli [14] = experiment: Antibacterial activity against Escherichia coli FNSST 982 assessed as diameter of zone of inhibition at 250 ug/disc after 24 hrs by disc diffusion method; conditions: FNSST 982, 24 h, read-out: DIZ; method in brief: as §2
Escherichia coli [15] = experiment: Antibacterial activity against TEM-1/SHV-12 expressing Escherichia coli isolate 237 after 18 to 24 hrs by two-fold broth microdilution assay; method in brief: as §1
Pseudomonas aeruginosa [16] = experiment: Antibacterial activity against Pseudomonas aeruginosa FNSST 982 after 18 to 24 hrs by two-fold broth microdilution assay; method in brief: as §3
Enterobacter cloacae [17] = experiment: Antibacterial activity against CTX-15 expressing Enterobacter cloacae isolate 51 after 18 to 24 hrs by two-fold broth microdilution assay
Escherichia coli [18] = experiment: Antibacterial activity against […] expressing Escherichia coli isolate 235 after 18 to 24 hrs by two-fold broth microdilution assay; method in brief: as §1
Enterococcus faecalis [19] = experiment: Antibacterial activity against Enterococcus faecalis ATCC 29212 after 18 to 24 hrs by two-fold broth microdilution assay; method in brief: as §3
Escherichia coli [20] = experiment: Antibacterial activity against Escherichia coli FNSST 982 after 18 to 24 hrs by two-fold broth microdilution assay; method in brief: as §3
Bacillus cereus [21] = experiment: Antibacterial activity against Bacillus cereus ATCC 11778 after 18 to 24 hrs by two-fold broth microdilution assay; method in brief: as §3
Acinetobacter baumannii [22] = experiment: Ratio of imipenem MIC to compound MIC for Acinetobacter baumannii isolate 170
Aeromonas hydrophila [23] = experiment: Ratio of gentamicin MIC to compound MIC for Aeromonas hydrophila FNSST 014
Klebsiella pneumoniae [24] = experiment: Antibacterial activity against Klebsiella pneumoniae FNSST 011 assessed as diameter of zone of inhibition at 250 ug/disc after 24 hrs by disc diffusion method; conditions: FNSST 011, 24 h, read-out: DIZ; method in brief: as §2
Acinetobacter baumannii [25] = experiment: Antibacterial activity against SIM-1 expressing Acinetobacter baumannii isolate 170 after 18 to 24 hrs by two-fold broth microdilution assay; method in brief: as §1
Pseudomonas aeruginosa [26] = experiment: Ratio of gentamicin MIC to compound MIC for Pseudomonas aeruginosa FNSST 982
Aeromonas hydrophila [27] = experiment: Antibacterial activity against Aeromonas hydrophila FNSST 014 assessed as diameter of zone of inhibition at 250 ug/disc after 24 hrs by disc diffusion method; conditions: FNSST 014, 24 h, read-out: DIZ; method in brief: as §2
Pseudomonas aeruginosa [28] = experiment: Ratio of imipenem MIC to compound MIC for Pseudomonas aeruginosa isolate 197
Aeromonas caviae [29] = experiment: Antibacterial activity against […] expressing Aeromonas caviae isolate 258 after 18 to 24 hrs by two-fold broth microdilution assay; method in brief: as §3
Talaromyces funiculosus = experiment: Antifungal activity against Penicillium funiculosum FNSST 3724 assessed as diameter of zone of inhibition at 250 ug/disc after 72 hrs by disc diffusion method; conditions: FNSST 3724, 72 h, read-out: DIZ
Method in brief: (§4)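 Fungi were grown overnight at 30 °C in Sabouraud dextrose broth to 10^4 cfu/mL, and 100 µL was spread on Sabouraud dextrose agar. 6 mm discs carried 250 µg (25 µL of a 10 mg/mL stock in 96% ethanol), with ethanol as the negative control. Incubation was at 30 °C for 48 h (yeast) or 72 h (molds). Zone diameter was read including the disc, in triplicate, mean ± SE.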

Candida albicans = experiment: Antifungal activity against Candida albicans ATCC 10231 assessed as diameter of zone of inhibition at 250 ug/disc after 48 hrs by disc diffusion method; conditions: ATCC 10231, 48 h, read-out: DIZ; method in brief: as §4
Pseudomonas aeruginosa [30] = experiment: Antibacterial activity against GIM-1 expressing Pseudomonas aeruginosa isolate 197 after 18 to 24 hrs by two-fold broth microdilution assay; method in brief: as §3
Staphylococcus aureus [31] = experiment: Antibacterial activity against Staphylococcus aureus ATCC 25923 after 18 to 24 hrs by two-fold broth microdilution assay; method in brief: as §3
Enterobacter cloacae [32] = experiment: Antibacterial activity against TEM-1/CTX-M-15 expressing Enterobacter cloacae isolate 62 after 18 to 24 hrs by two-fold broth microdilution assay
Bacillus cereus [33] = experiment: Antibacterial activity against Bacillus cereus ATCC 11778 assessed as diameter of zone of inhibition at 250 ug/disc after 24 hrs by disc diffusion method; conditions: ATCC 11778, 24 h, read-out: DIZ; method in brief: as §2
Escherichia coli [34] = experiment: Ratio of gentamicin MIC to compound MIC for Escherichia coli FNSST 982
[35] = test system: Stenotrophomonas maltophilia; experiment: Antibacterial activity against […] expressing Stenotrophomonas maltophilia isolate 125 after 18 to 24 hrs by two-fold broth microdilution assay; method in brief: as §3
Pseudomonas aeruginosa [36] = experiment: Antibacterial activity against Pseudomonas aeruginosa FNSST 982 assessed as diameter of zone of inhibition at 250 ug/disc after 24 hrs by disc diffusion method; conditions: FNSST 982, 24 h, read-out: DIZ; method in brief: as §2
Acinetobacter baumannii [37] = experiment: Ratio of meropenem MIC to compound MIC for Acinetobacter baumannii isolate 170
Aspergillus fumigatus = experiment: Antifungal activity against Aspergillus fumigatus FNSST 3833 assessed as diameter of zone of inhibition at 250 ug/disc after 72 hrs by disc diffusion method; conditions: FNSST 3833, 72 h, read-out: DIZ; method in brief: as §4

`O/N=C/c1n(Cc2ccccc2)cc[n+]1-c1ccc(F)cc1.[Br-]` was tested, and the MIC (Clostridium perfringens [1]) was 25 µg/mL, the MIC (Escherichia coli [2]) was 1.56 µg/mL and the zone of inhibition at 250 µg/disc (Staphylococcus aureus [3]) was 19.9 mm. It also gave a zone of inhibition at 250 µg/disc (Enterococcus faecalis [4]) of 19.6 mm, an MIC (Klebsiella pneumoniae [5]) of 12.5 µg/mL and an MIC (Aeromonas hydrophila [6]) of 12.5 µg/mL. For the same compound, the zone of inhibition at 250 µg/disc (Clostridium perfringens [7]) was 11.4 mm, the MIC (Kluyvera intermedia) was 6.25 µg/mL and the Ratio (Klebsiella pneumoniae [8]) was 2.5. The MIC (Enterobacter cloacae [9]) was 6.25 µg/mL, the MIC (Aeromonas hydrophila [10]) was 12.5 µg/mL and the Ratio (Pseudomonas aeruginosa [11]) was 20. The MIC (Aeromonas caviae [12]) was 12.5 µg/mL, the MIC (Klebsiella pneumoniae [13]) was 1.56 µg/mL and the zone of inhibition at 250 µg/disc (Escherichia coli [14]) was 15.3 mm. It also gave an MIC (Escherichia coli [15]) of 3.12 µg/mL, an MIC (Pseudomonas aeruginosa [16]) of 25 µg/mL and an MIC (Enterobacter cloacae [17]) of 6.25 µg/mL. It also gave an MIC (Escherichia coli [18]) of 6.25 µg/mL, an MIC (Enterococcus faecalis [19]) of 6.25 µg/mL and an MIC (Escherichia coli [20]) of 12.5 µg/mL. It also gave an MIC (Bacillus cereus [21]) of 6.25 µg/mL, a Ratio (Acinetobacter baumannii [22]) of 20 and a Ratio (Aeromonas hydrophila [23]) of 2.5. It also gave a zone of inhibition at 250 µg/disc (Klebsiella pneumoniae [24]) of 14.7 mm, an MIC (Acinetobacter baumannii [25]) of 0.78 µg/mL and a Ratio (Pseudomonas aeruginosa [26]) of 2.5. For the same compound, the zone of inhibition at 250 µg/disc (Aeromonas hydrophila [27]) was 16.5 mm, the Ratio (Pseudomonas aeruginosa [28]) was 20 and the MIC (Aeromonas caviae [29]) was 12.5 µg/mL. The zone of inhibition at 250 µg/disc (Talaromyces funiculosus) was 17.9 mm, the zone of inhibition at 250 µg/disc (Candida albicans) was 21.9 mm and the MIC (Pseudomonas aeruginosa [30]) was 0.39 µg/mL. It also gave an MIC (Staphylococcus aureus [31]) of 6.25 µg/mL, an MIC (Enterobacter cloacae [32]) of 6.25 µg/mL and a zone of inhibition at 250 µg/disc (Bacillus cereus [33]) of 18.3 mm. For the same compound, the Ratio (Escherichia coli [34]) was 2.5, the MIC [35] was 12.5 µg/mL and the zone of inhibition at 250 µg/disc (Pseudomonas aeruginosa [36]) was 15.9 mm. It also gave a Ratio (Acinetobacter baumannii [37]) of 20 and a zone of inhibition at 250 µg/disc (Aspergillus fumigatus) of 19.4 mm.
`O/N=C/c1n(Cc2ccccc2)cc[n+]1-c1ccccc1.[Br-]` showed an MIC (Clostridium perfringens [1]) of 25 µg/mL, a zone of inhibition at 250 µg/disc (Staphylococcus aureus [3]) of 12.5 mm and a zone of inhibition at 250 µg/disc (Enterococcus faecalis [4]) of 13.3 mm. For the same compound, the zone of inhibition at 250 µg/disc (Clostridium perfringens [7]) was 16.6 mm, the MIC (Aeromonas hydrophila [10]) was 25 µg/mL and the MIC (Klebsiella pneumoniae [13]) was 31.2 µg/mL. The zone of inhibition at 250 µg/disc (Escherichia coli [14]) was 12.3 mm, the MIC (Pseudomonas aeruginosa [16]) was 25 µg/mL and the MIC (Enterococcus faecalis [19]) was 25 µg/mL. It also gave an MIC (Escherichia coli [20]) of 3.12 µg/mL, an MIC (Bacillus cereus [21]) of 25 µg/mL and a zone of inhibition at 250 µg/disc (Klebsiella pneumoniae [24]) of 15.5 mm. For the same compound, the zone of inhibition at 250 µg/disc (Aeromonas hydrophila [27]) was 15.3 mm, the zone of inhibition at 250 µg/disc (Talaromyces funiculosus) was 17.4 mm and the zone of inhibition at 250 µg/disc (Candida albicans) was 18.1 mm. The MIC (Staphylococcus aureus [31]) was 12.5 µg/mL, the zone of inhibition at 250 µg/disc (Bacillus cereus [33]) was 15 mm and the Ratio (Escherichia coli [34]) was 10. The zone of inhibition at 250 µg/disc (Pseudomonas aeruginosa [36]) was 14.9 mm and the zone of inhibition at 250 µg/disc (Aspergillus fumigatus) was 20.8 mm.
